# Results gathered from unrelated publications.
# Compare with care: the assays were run in different laboratories.
# Target: Vascular endothelial growth factor receptor 3 (FLT4, Homo sapiens, UniProt P35916)
Structure (SMILES),assay,conditions,remaining binding
CN(CCCC(F)(F)F)c1nccc(-c2cnn3ncccc23)n1,binding,1 µM,100%
C[C@@H]1CN(c2cc(-c3nn(C)c4ccc(OC5(C)CC5)cc34)ncn2)C[C@H](C)O1,"cell-free assay, competition with immobilised ligand",1 µM,85%
Cc1cnc(Nc2ccc(C(=O)N3CCC(N4CCCC4)CC3)cc2)nc1-c1cc2ccccc2s1,"binding, competition with immobilised ligand",1 µM,0.4%
N[C@H]1CCN(c2nccc(-c3cnn4ncccc34)n2)C1,binding,1 µM,92%
C=CC(=O)Nc1cccc(CN2C(=O)N(c3c(Cl)c(OC)cc(OC)c3Cl)Cc3cnc(NCCCCN(CC)CC)nc32)c1,"cell-free assay, competition with immobilised ligand",10 µM,0.2%
Cc1nc(N2CC[C@@H](O)C2)ncc1-c1cc(C(F)(F)F)cc2[nH]ncc12,"cell-free assay, competition with immobilised ligand",1 µM,100%
CCN1CCN(Cc2ccc(C(=O)Nc3ccc(C)c(Oc4ccc5c(c4)CC(=O)N5)c3)cc2C(F)(F)F)CC1,"binding, competition with immobilised ligand",1 µM,100%
C=CC(=O)N1CCC(C(=O)NCC(=O)N2CCN(c3nc(-c4cnc(N)nc4C(F)F)nc(N4CCOCC4)n3)CC2)CC1,"binding, competition with immobilised ligand",1 µM,96%
O=C(c1ccc(Nc2ncc(Cl)c(-c3cc4ccccc4s3)n2)cc1)N1CCC(N2CCCC2)CC1,"binding, competition with immobilised ligand",1 µM,0.7%
COc1cnc(Nc2cccc(S(N)(=O)=O)c2)nc1N1CCN(c2ccccc2)C(=O)C1,"binding, competition with immobilised ligand",1 µM,100%
COc1ccnn2ncc(-c3ccnc(N(C)C)n3)c12,binding,1 µM,100%
CNC(=O)[C@@H]1CC[C@@H](n2c(-c3ccc4cnccc4c3)nc3ccc(C(=O)NCc4cccc(C(N)=O)c4)cc32)C1,"binding, competition with immobilised ligand",1 µM,100%
CCc1ccccc1C(=O)Nc1n[nH]c2c(C)c(F)c(C3C(C#N)=C(C)N(C)C(C)=C3C#N)cc12,"cell-free assay, competition with immobilised ligand",1 µM,85%
C[C@@H](c1ccc(-n2cnc3c(N)ncnc32)cc1)N1CCc2nn(C)c(Cc3ccccc3)c2C1=O,"binding, competition with immobilised ligand",0.1 µM,91%
CNCc1ccccc1-c1csc([C@@H](C)Nc2nc(C)nc3cc(OC)c(OC)cc23)c1,"cell-free assay, competition with immobilised ligand",1 µM,83%
O=C(NCCCN1CCOCC1)c1ccc(Nc2nccc(-c3cc4ccccc4s3)n2)cc1,"binding, competition with immobilised ligand",1 µM,50%
Nc1c(C(=O)NCc2ccc(C(=O)NCCCC3CCCCC3)cc2)cnn1-c1ccccc1,"cell-free assay, competition with immobilised ligand",0.1 µM,100%
CN(C)c1ncc(F)c(-c2cnn3ncccc23)n1,binding,1 µM,86%
Cc1cc(C)c(-n2ccn3nc(-c4cccnc4)cc23)cc1NC(=O)c1cc(C#N)cc(S(F)(F)(F)(F)F)c1,"cell-free assay, competition with immobilised ligand",0.1 µM,77.6%
F[C@@H]1CCN(c2nccc(-c3cnn4ncccc34)n2)C1,binding,1 µM,90%
COc1ncc2cc3ccccc3nc2c1C#N,"cell-free assay, competition with immobilised ligand",5 µM,96%
C[C@H]1CCN(c2nccc(-c3cnn4ncccc34)n2)C1,binding,1 µM,100%
O=C(Nc1c[nH]nc1C(=O)NC1CCNCC1)c1cc(F)cc(F)c1,"binding, competition with immobilised ligand",1 µM,100%
